Rpn11 block: Rpn11 (PSMD14) deubiquitinase inhibitors, primary screen, biochemical, fluorescence polarization, uHTS; human 26S proteasome, Ub4-pepOG fluorescence polarization; 20S core pre-blocked with epoxomicin; inhibition, % at 20 µM; 360,000 compounds, 0.59% hits; 26S proteasome non-ATPase regulatory subunit 14 (Homo sapiens), O00487;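 active = inhibition at 20 µM, scaled to each plate's controls, above about 33%, limit read from the data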
Neddyl block: inhibitors of cullin neddylation, primary screen, biochemical, TR-FRET, uHTS, NAE and Ubc12; AID 651699, 2012; 360,000 compounds, 0.58% hits; inhibition, % at 25 µM; NEDD8-conjugating enzyme Ubc12 (Homo sapiens) + NEDD8-activating enzyme E1 regulatory …; in the data active = inhibition above about 36%
PREPL inhibitor: PREPL enzyme inhibitors, primary screen, biochemical, fluorescence polarization; Prolyl endopeptidase-like (Homo sapiens), Q4J6C6; recombinant PREPL, fluorescence polarization activity-based probe; inhibition, % at 5.96 µM; 320,000 compounds, 0.68% hits; in the data active = inhibition above about 43%
CSN deneddyl inh: inhibitors of CSN-mediated cullin deneddylation, primary screen, biochemical, fluorescence polarization, uHTS. COP9 signalosome complex subunit 5 (Homo sapiens), Q92905. Purified CSN, SCF-Nedd8-OG deneddylation. inhibition, % at 12.5 µM. 360,000 compounds, 0.38% hits. AID 651999, 2013;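 active = pattern-corrected inhibition above about 35%, with an unprinted fluorescence ratio check between 0.5 and 1.5, limit read from the data, passing the limit was not always enough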
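Test system: Human Csn5 produced in HEK293T cells | Compound: 12.5 µM single point | Times: 90 min, room temperature | Signal: Fluorescence polarization readout | Read-out basis: % inhibition of substrate cleavage by Csn5 | Controls: no-enzyme wells high, enzyme-with-substrate wells low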
HNF4A DNA FP: change in binding of human HNF4A to DNA, primary screen, biochemical, fluorescence polarization, FITC-DNA; Hepatocyte nuclear factor 4-alpha (Homo sapiens), P41235; 1 h; activity change, % at 10 µM; 360,000 compounds, 0.3% hits; in the data active = activity change above about 30%, passing the limit was not always enough
Target sequence (P41235 whole entry, looked up): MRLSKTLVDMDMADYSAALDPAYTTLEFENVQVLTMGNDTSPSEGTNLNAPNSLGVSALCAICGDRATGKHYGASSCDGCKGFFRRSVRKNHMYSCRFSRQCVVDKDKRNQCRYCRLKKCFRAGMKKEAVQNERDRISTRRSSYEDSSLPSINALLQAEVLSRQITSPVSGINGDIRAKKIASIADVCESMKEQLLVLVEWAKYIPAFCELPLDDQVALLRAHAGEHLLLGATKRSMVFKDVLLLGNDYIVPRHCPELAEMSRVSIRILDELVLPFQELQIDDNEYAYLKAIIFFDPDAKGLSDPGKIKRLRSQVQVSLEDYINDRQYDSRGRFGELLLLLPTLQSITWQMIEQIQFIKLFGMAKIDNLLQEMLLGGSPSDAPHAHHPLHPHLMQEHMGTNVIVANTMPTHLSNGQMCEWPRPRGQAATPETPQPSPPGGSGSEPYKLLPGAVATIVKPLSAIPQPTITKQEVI
TbMetRS inhib: T. brucei MetRS inhibitors, primary screen, biochemical, luminescence | methionyl-tRNA synthetase (Trypanosoma brucei brucei) | purified T. brucei MetRS, ATP depletion, Kinase-Glo luminescence | inhibition, % at 11.9 µM | 360,000 compounds, 0.4% hits | AID 624268, 2012;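 active = inhibition above a per-plate cutoff of the control wells' mean inhibition plus 3 SD, cut at about 5.5% in these data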
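Test system: purified T. brucei MetRS enzyme. Also added: ATP, methionine and E. coli bulk tRNA substrates. Compound: 11.9 µM single point. Schedule: 15 min enzyme-compound preincubation, 2 h reaction, 10 min detection, 25 °C. Signal: luciferase luminescence of residual ATP, Kinase-Glo. Evaluation: percent inhibition versus plate control medians. Controls: DMSO wells, low control.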
Tb MetRS conf: T. brucei MetRS inhibitors, confirmation, biochemical, luminescence; shares compounds with TbMetRS inhib; T. brucei MetRS enzyme, luminescence (ATP depletion); inhibition, % at 11.9 µM; 1,400 compounds, 93% hits; in the data active = inhibition above about 7%
Jurkat tox: Jurkat T cell cytotoxicity, cytotoxicity control for T. brucei MetRS inhibitor project, luminescence, high throughput; shares compounds with TbMetRS inhib; Jurkat cells viability, ATP luminescence; inhibition, % at 8.3 µM; 1,400 compounds, 12% hits; AID 624413, 2012; in the data active = inhibition above about 15%
Tb MetRS inh FP: T. brucei MetRS inhibitors, orthogonal assay for T. brucei MetRS inhibitor project, biochemical, fluorescence polarization | shares compounds with TbMetRS inhib | purified T. brucei MetRS | inhibition, % at 11.9 µM | 1,400 compounds, 44% hits | AID 651607, 2012; in the data active = inhibition above about 17%
Numbers stand for hits; . = inactive; / = no result shown. Only some compounds are listed: those with a hit (about 2.4% of all), similar ones and a draw of the others.

SMILES	Rpn11 block	Neddyl block	PREPL inhibitor	CSN deneddyl inh	HNF4A DNA FP	TbMetRS inhib	Tb MetRS conf	Jurkat tox	Tb MetRS inh FP
COc1cccc(-n2c(O)c(C=NCc3ccccn3)c3ccccc3c2=O)c1	.	.	.	.	.	.	/	/	/
COc1ccc(NC(=O)CC2C(=O)N(C)C(=S)N2CCc2ccccc2F)cc1 (stereo unspecified)	.	.	.	.	.	35	46	.	20
Cn1cc(C(=O)C(=O)N2CCCc3ccccc32)c2ccccc21	.	.	.	.	.	.	/	/	/
Cc1ccc2nc(/C(C#N)=C\c3cc(O)ccc3[N+](=O)[O-])[nH]c2c1	.	.	.	.	.	13.7	38.0	.	.
O=C(c1cc2ccccc2o1)N1CCN(Cc2nc3ccccc3s2)CC1	.	.	/	.	.	.	/	/	/
C=C(CN(C)C)C(=O)c1cc(C)ccc1C	.	.	/	.	.	.	/	/	/
COc1ccc(OCC(=O)Nc2cccc(-c3nc4ccccc4[nH]3)c2)cc1	.	.	.	.	.	7.1	11.8	.	31.3
Cc1cccc(CCNC(=O)c2cc(S(=O)(=O)N3CCCCC3)c[nH]2)c1	.	.	.	.	.	27	46	.	28
COc1ccccc1N1CCN(C(=O)C(=O)c2c[nH]c3ccccc23)CC1	.	.	.	.	.	9.3	27	.	.
O=C(O)c1cc(S(=O)(=O)Nc2ccc(OCc3ccccc3)cc2)ccc1Br	.	.	.	.	.	.	/	/	/
CCCC(=O)O/N=C(\c1ccccc1)c1ccncc1	.	.	.	.	.	.	/	/	/
CCN(CC)c1ccc(/C=C2\CCC(/C=C(/C#N)C(=O)Nc3ccccc3F)=C2N2CCOCC2)cc1	.	.	/	.	.	.	/	/	/
Cc1cc(C)c(NC(=O)Cn2nnc(C(=O)Nc3ccc(F)cc3F)c2N)c(C)c1	.	.	.	.	.	.	/	/	/
O=C(NCC(O)c1ccc([N+](=O)[O-])cc1)Nc1ccccc1 (stereo unspecified)	.	.	.	.	.	27	46	.	21
O=C(N=Nc1c(O)[nH]c2ccc(Br)cc12)c1ccccc1-n1cccc1	.	.	.	.	.	8.6	26	76	.
Cc1[nH]c2ccccc2c1C(=O)C(=O)N1CCN(C)CC1	.	.	.	.	.	.	/	/	/
C(=N\Nc1nc2ccccc2[nH]1)/c1ccc2ncccc2c1	.	.	.	.	.	.	/	/	/
O=C(Nc1ccc(F)c(F)c1)c1ccc(-n2cncn2)c([N+](=O)[O-])c1	.	.	.	.	.	37	58	.	29
CCc1ccccc1NC(=O)NNC(=O)CCc1ccc(OC)cc1	.	.	/	.	.	.	/	/	/
O=C(NCc1nc2ncc(Br)cc2[nH]1)c1ccccc1	.	.	.	.	.	6.8	16	.	.
Cc1cccc(NC(=O)CNC(=O)c2ccc(-n3cncn3)c([N+](=O)[O-])c2)c1C	.	.	.	.	.	19	51	.	27
CN1CCN(C(=O)c2cnn3c(C(F)(F)F)cc(-c4ccc5c(c4)OCO5)nc23)CC1	.	.	.	.	.	.	/	/	/
O=C(COC(=O)c1ccccc1Br)Nc1cccnc1Cl	.	.	.	.	.	.	/	/	/
